pIC50: −log10 of the molar value.
target: Cannabinoid receptor 1 (Rattus norvegicus, UniProt P20272); experiment: Displacement of [3H]CP-55940 from CB1 receptor in Sprague-Dawley rat cerebellar membrane; set-up: species or system Cerebellum
Procedure, shortened: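 Membranes came from cerebella of male Sprague Dawley rats (200–300 g), homogenized in TME buffer (50 mM Tris–HCl, 1 mM EDTA, 3 mM MgCl2, pH 7.4) and spun at 48,000g for 30 min at 4 °C. They were incubated 1 h at 30 °C in TME with 0.5% fatty-acid-free BSA, then filtered on PEI-soaked GF/B, washed and counted by scintillation. IC50 values are from single determinations.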

Sequence of Cannabinoid receptor 1 (P20272 whole entry): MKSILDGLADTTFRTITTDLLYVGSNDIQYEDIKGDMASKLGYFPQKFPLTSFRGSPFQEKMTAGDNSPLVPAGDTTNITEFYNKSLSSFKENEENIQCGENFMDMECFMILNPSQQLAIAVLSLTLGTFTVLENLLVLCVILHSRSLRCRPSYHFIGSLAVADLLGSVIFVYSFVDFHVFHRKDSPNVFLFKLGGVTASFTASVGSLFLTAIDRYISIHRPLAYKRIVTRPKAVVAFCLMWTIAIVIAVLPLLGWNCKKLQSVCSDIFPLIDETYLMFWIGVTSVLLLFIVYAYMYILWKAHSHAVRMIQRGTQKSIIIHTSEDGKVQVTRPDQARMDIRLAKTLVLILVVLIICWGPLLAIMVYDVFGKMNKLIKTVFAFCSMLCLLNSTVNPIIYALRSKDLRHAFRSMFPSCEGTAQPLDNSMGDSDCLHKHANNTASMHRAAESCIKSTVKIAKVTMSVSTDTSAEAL

Structure (SMILES) | pIC50
CC(NC(=O)c1nn(-c2ccc(Cl)cc2Cl)c(-c2ccc(Cl)cc2)c1Cn1cncn1)c1ccc(Br)cc1 (stereo not given) | 8.59
Cc1cccc(N2CCN(C(=O)c3nn(-c4ccccc4Cl)c(-c4ccc(Cl)cc4)c3Cn3cncn3)CC2)c1C | 8.22
O=C(NCC1CCCCC1)c1nn(-c2ccc(Cl)cc2Cl)c(-c2ccc(Br)cc2)c1Cn1cncn1 | 7.69
CCC(C)(C)NC(=O)c1nn(-c2ccccc2Cl)c(-c2ccc(Cl)cc2)c1Cn1cncn1 | 7.92
Cc1cccc(N2CCN(C(=O)c3nn(-c4ccc(Cl)cc4Cl)c(-c4ccc(Cl)cc4)c3Cn3cncn3)CC2)c1C | 7.94
O=C(NC1CCCCCC1)c1nn(-c2ccc(Cl)cc2Cl)c(-c2ccc(Cl)cc2)c1Cn1cncn1 | 7.95
O=C(NNC(=O)C1(c2ccc(Cl)cc2)CC1)c1nn(-c2ccc(Cl)cc2Cl)c(-c2ccc(Cl)cc2)c1Cn1cncn1 | 7.35
CC(NC(=O)c1nn(-c2ccc(Cl)cc2Cl)c(-c2ccc(Cl)cc2)c1Cn1cncn1)c1ccc(Cl)cc1Cl (stereo not given) | 8.59
O=C(c1nn(-c2ccccc2Cl)c(-c2ccc(Br)cc2)c1Cn1cncn1)N1CCN(c2ccccc2)CC1 | 8.10
O=C(NC1CCCC1)c1nn(-c2ccc(Cl)cc2Cl)c(-c2ccc(Cl)cc2)c1Cn1cncn1 | 8.16
O=C(c1nn(-c2ccc(Cl)cc2Cl)c(-c2ccc(Cl)cc2)c1Cn1cncn1)N1CCN(c2ccccc2)CC1 | 8.05
O=C(NCC1CCCCC1)c1nn(-c2ccc(Cl)cc2Cl)c(-c2ccc(Cl)cc2)c1Cn1cncn1 | 7.64
CC(C)(C)NC(=O)c1nn(-c2ccccc2Cl)c(-c2ccc(Br)cc2)c1Cn1cncn1 | 8.10
O=C(NCc1ccccn1)c1nn(-c2ccccc2Cl)c(-c2ccc(Br)cc2)c1Cn1cncn1 | 7.20
CC(C)(C)NC(=O)c1nn(-c2ccc(Cl)cc2Cl)c(-c2ccc(Cl)cc2)c1Cn1cncn1 | 8.31
O=C(NC1(c2ccccc2)CC1)c1nn(-c2ccccc2Cl)c(-c2ccc(Cl)cc2)c1Cn1cncn1 | 8.24
O=C(NC1(C(F)(F)F)CCC1)c1nn(-c2ccccc2Cl)c(-c2ccc(Br)cc2)c1Cn1cncn1 | 8.13
O=C(NC1CCCCC1)c1nn(-c2ccc(Cl)cc2Cl)c(-c2ccc(Br)cc2)c1Cn1cncn1 | 8.36

Structure (SMILES) | pIC50
O=C(c1nn(-c2ccc(Cl)cc2Cl)c(-c2ccc(Cl)cc2)c1Cn1cncn1)N1CCN(c2ncccn2)CC1 | 7.25
CCC(C)(C)NC(=O)c1nn(-c2ccc(Cl)cc2Cl)c(-c2ccc(Cl)cc2)c1Cn1cncn1 | 8.52
O=C(NC1(C(F)(F)F)CC1)c1nn(-c2ccc(Cl)cc2Cl)c(-c2ccc(Br)cc2)c1Cn1cncn1 | 8.48
O=C(c1nn(-c2ccccc2Cl)c(-c2ccc(Cl)cc2)c1Cn1cncn1)N1CCN(c2cccc(Cl)c2)CC1 | 8.39
CC(NC(=O)c1nn(-c2ccc(Cl)cc2Cl)c(-c2ccc(Br)cc2)c1Cn1cncn1)C(C)(C)C (stereo not given) | 8.39
CC(C)(NC(=O)c1nn(-c2ccccc2Cl)c(-c2ccc(Cl)cc2)c1Cn1cncn1)c1ccc(Cl)cc1 | 8.11
O=C(NC1(C(F)(F)F)CCC1)c1nn(-c2ccc(Cl)cc2Cl)c(-c2ccc(Cl)cc2)c1Cn1cncn1 | 8.33
O=C(NC1(C(F)(F)F)CC1)c1nn(-c2ccccc2Cl)c(-c2ccc(Br)cc2)c1Cn1cncn1 | 8.04
O=C(NN1CCCCC1)c1nn(-c2ccccc2Cl)c(-c2ccc(Br)cc2)c1Cn1cncn1 | 8.28
O=C(NC1CCCCCC1)c1nn(-c2ccccc2Cl)c(-c2ccc(Br)cc2)c1Cn1cncn1 | 8.57
O=C(NCc1ccccn1)c1nn(-c2ccc(Cl)cc2Cl)c(-c2ccc(Cl)cc2)c1Cn1cncn1 | 7.13
O=C(NCc1ccccc1)c1nn(-c2ccc(Cl)cc2Cl)c(-c2ccc(Br)cc2)c1Cn1cncn1 | 7.89
C[C@H]1CC[C@@H](NC(=O)c2nn(-c3ccc(Cl)cc3Cl)c(-c3ccc(Cl)cc3)c2Cn2cncn2)CC1 | 7.77
CCCCC(CC)CNC(=O)c1nn(-c2ccc(Cl)cc2Cl)c(-c2ccc(Cl)cc2)c1Cn1cncn1 (stereo not given) | 7.69
CC(NC(=O)c1nn(-c2ccc(Cl)cc2Cl)c(-c2ccc(Cl)cc2)c1Cn1cncn1)C(C)(C)C (stereo not given) | 8.07
O=C(NC1CCCCC1)c1nn(-c2ccc(Cl)cc2Cl)c(-c2ccc(Cl)cc2)c1Cn1cncn1 | 8.42
CC(C)(NC(=O)c1nn(-c2ccc(Cl)cc2Cl)c(-c2ccc(Cl)cc2)c1Cn1cncn1)c1ccc(Cl)cc1 | 8.48
O=C(NC1(c2ccc(Cl)cc2)CC1)c1nn(-c2ccc(Cl)cc2Cl)c(-c2ccc(Cl)cc2)c1Cn1cncn1 | 8.29

Further compounds by rising pIC50, results first:

pIC50 | Structure (SMILES)
5.40 | CCN1CCCC1CNC(=O)c1nn(-c2ccc(Cl)cc2Cl)c(-c2ccc(Cl)cc2)c1Cn1cncn1 (stereo not given)
5.85 | CN1CCN(C(=O)c2nn(-c3ccc(Cl)cc3Cl)c(-c3ccc(Cl)cc3)c2Cn2cncn2)CC1
5.87 | CN1CCN(C(=O)c2nn(-c3ccc(Cl)cc3Cl)c(-c3ccc(Br)cc3)c2Cn2cncn2)CC1
5.98 | CCN1CCN(C(=O)c2nn(-c3ccccc3Cl)c(-c3ccc(Cl)cc3)c2Cn2cncn2)CC1
6.02 | CN1CCN(C(=O)c2nn(-c3ccccc3Cl)c(-c3ccc(Cl)cc3)c2Cn2cncn2)CC1
6.05 | CN1CCN(C(=O)c2nn(-c3ccccc3Cl)c(-c3ccc(Br)cc3)c2Cn2cncn2)CC1
6.06 | CCNC1(C(N)=O)CCN(C(=O)c2nn(-c3ccc(Cl)cc3Cl)c(-c3ccc(Cl)cc3)c2Cn2cncn2)CC1
6.52 | CCN1CCN(C(=O)c2nn(-c3ccccc3Cl)c(-c3ccc(Br)cc3)c2Cn2cncn2)CC1
6.55 | CCN1CCN(C(=O)c2nn(-c3ccc(Cl)cc3Cl)c(-c3ccc(Br)cc3)c2Cn2cncn2)CC1
6.72 | O=C(NNC(=O)C1CCCCC1)c1nn(-c2ccc(Cl)cc2Cl)c(-c2ccc(Cl)cc2)c1Cn1cncn1
6.90 | O=C(NNC(=O)C1(C(F)(F)F)CC1)c1nn(-c2ccc(Cl)cc2Cl)c(-c2ccc(Cl)cc2)c1Cn1cncn1
7.22 | O=C(N[C@H]1CCCC[C@@H]1O)c1nn(-c2ccc(Cl)cc2Cl)c(-c2ccc(Cl)cc2)c1Cn1cncn1
7.65 | O=C(c1nn(-c2ccccc2Cl)c(-c2ccc(Br)cc2)c1Cn1cncn1)N1CCN(c2ncccn2)CC1
7.71 | N#CC1(NC(=O)c2nn(-c3ccccc3Cl)c(-c3ccc(Br)cc3)c2Cn2cncn2)CC1
7.72 | O=C(NCc1ccccc1)c1nn(-c2ccc(Cl)cc2Cl)c(-c2ccc(Cl)cc2)c1Cn1cncn1
7.74 | C[C@@H]1CCCC[C@@H]1NC(=O)c1nn(-c2ccc(Cl)cc2Cl)c(-c2ccc(Cl)cc2)c1Cn1cncn1 (single isomer, unassigned)
7.91 | O=C(NCC1CCCCC1)c1nn(-c2ccccc2Cl)c(-c2ccc(Cl)cc2)c1Cn1cncn1
7.94 | O=C(c1nn(-c2ccccc2Cl)c(-c2ccc(Cl)cc2)c1Cn1cncn1)N1CCN(c2ccccc2)CC1
7.94 | CC1CCCC(C)N1NC(=O)c1nn(-c2ccc(Cl)cc2Cl)c(-c2ccc(Cl)cc2)c1Cn1cncn1 (stereo not given)
8.01 | O=C(NC1CCCCCC1)c1nn(-c2ccccc2Cl)c(-c2ccc(Cl)cc2)c1Cn1cncn1
8.04 | O=C(NC1(c2ccc(Cl)cc2)CC1)c1nn(-c2ccccc2Cl)c(-c2ccc(Cl)cc2)c1Cn1cncn1
8.05 | CCC(C)(C)NC(=O)c1nn(-c2ccccc2Cl)c(-c2ccc(Br)cc2)c1Cn1cncn1

pIC50 | Structure (SMILES)
8.07 | O=C(NC1CCCCCC1)c1nn(-c2ccc(Cl)cc2Cl)c(-c2ccc(Br)cc2)c1Cn1cncn1
8.08 | O=C(NN1CCCCCC1)c1nn(-c2ccc(Cl)cc2Cl)c(-c2ccc(Br)cc2)c1Cn1cncn1
8.10 | O=C(NC1(c2ccccc2)CC1)c1nn(-c2ccc(Cl)cc2Cl)c(-c2ccc(Br)cc2)c1Cn1cncn1
8.13 | CC(C)(NC(=O)c1nn(-c2ccc(Cl)cc2Cl)c(-c2ccc(Cl)cc2)c1Cn1cncn1)c1ccccc1
8.13 | O=C(c1nn(-c2ccc(Cl)cc2Cl)c(-c2ccc(Cl)cc2)c1Cn1cncn1)N1CCN(c2cccc(Cl)c2)CC1
8.14 | O=C(c1nn(-c2ccc(Cl)cc2Cl)c(-c2ccc(Br)cc2)c1Cn1cncn1)N1CCN(c2cccc(Cl)c2)CC1
8.18 | O=C(NC1CCCCC1)c1nn(-c2ccccc2Cl)c(-c2ccc(Cl)cc2)c1Cn1cncn1
8.21 | CC(NC(=O)c1nn(-c2ccccc2Cl)c(-c2ccc(Cl)cc2)c1Cn1cncn1)C(C)(C)C (stereo not given)
8.24 | O=C(c1nn(-c2ccc(Cl)cc2Cl)c(-c2ccc(Br)cc2)c1Cn1cncn1)N1CCN(c2cccc(Cl)c2Cl)CC1
8.26 | O=C(c1nn(-c2ccc(Cl)cc2Cl)c(-c2ccc(Cl)cc2)c1Cn1cncn1)N1CCN(c2cccc(Cl)c2Cl)CC1
8.29 | O=C(NC1(C(F)(F)F)CCC1)c1nn(-c2ccccc2Cl)c(-c2ccc(Cl)cc2)c1Cn1cncn1
8.29 | O=C(NN1CCCCC1)c1nn(-c2ccc(Cl)cc2Cl)c(-c2ccc(Br)cc2)c1Cn1cncn1
8.29 | O=C(NC1(c2ccccc2)CC1)c1nn(-c2ccc(Cl)cc2Cl)c(-c2ccc(Cl)cc2)c1Cn1cncn1
8.32 | O=C(NC1(C(F)(F)F)CC1)c1nn(-c2ccccc2Cl)c(-c2ccc(Cl)cc2)c1Cn1cncn1
8.41 | O=C(NC1(C(F)(F)F)CCC1)c1nn(-c2ccc(Cl)cc2Cl)c(-c2ccc(Br)cc2)c1Cn1cncn1
8.42 | O=C(NN1CCCCC1)c1nn(-c2ccc(Cl)cc2Cl)c(-c2ccc(Cl)cc2)c1Cn1cncn1
8.42 | Cc1cccc(N2CCN(C(=O)c3nn(-c4ccc(Cl)cc4Cl)c(-c4ccc(Br)cc4)c3Cn3cncn3)CC2)c1C
8.44 | CCC(C)(C)NC(=O)c1nn(-c2ccc(Cl)cc2Cl)c(-c2ccc(Br)cc2)c1Cn1cncn1
8.52 | CC(C)(NC(=O)c1nn(-c2ccc(Cl)cc2Cl)c(-c2ccc(Br)cc2)c1Cn1cncn1)c1ccc(Cl)cc1
8.54 | CC(C)(C)NC(=O)c1nn(-c2ccc(Cl)cc2Cl)c(-c2ccc(Br)cc2)c1Cn1cncn1
8.55 | O=C(NC1(c2ccc(Cl)cc2)CC1)c1nn(-c2ccc(Cl)cc2Cl)c(-c2ccc(Br)cc2)c1Cn1cncn1
8.66 | CC(NC(=O)c1nn(-c2ccc(Cl)cc2Cl)c(-c2ccc(Br)cc2)c1Cn1cncn1)c1ccc(Cl)cc1Cl (stereo not given)

From ChEMBL document CHEMBL1159084, “Synthesis and structure-activity relationship of 1,2,4-triazole-containing diarylpyrazolyl carboxamide as CB1 cannabinoid receptor-ligand” (Bioorg Med Chem, 2010)
